According to ChEMBL document CHEMBL4219021, “Discovery of a Small-Molecule Degrader of Bromodomain and Extra-Terminal (BET) Proteins with Picomolar Cellular Potencies and Capable of Achieving Tumor Regression” (J Med Chem, 2018):
pIC50, pKi: −log10 of the molar value. Calls of active or inactive are those of the source. The rule behind the calls is not given here.

How the values were obtained:
[1] = molecular target: T1, Protein cereblon/Bromodomain-containing protein 3/Cullin-4A (Homo sapiens) (UniProt Q15059+Q96SW2+Q13619); assay: Induction of cereblon/cullin 4A-mediated BRD3 degradation in human RS4:11 cells after 3 hrs by Western blot method; format: cell-based
T1 sequence (Q13619 whole entry, looked up): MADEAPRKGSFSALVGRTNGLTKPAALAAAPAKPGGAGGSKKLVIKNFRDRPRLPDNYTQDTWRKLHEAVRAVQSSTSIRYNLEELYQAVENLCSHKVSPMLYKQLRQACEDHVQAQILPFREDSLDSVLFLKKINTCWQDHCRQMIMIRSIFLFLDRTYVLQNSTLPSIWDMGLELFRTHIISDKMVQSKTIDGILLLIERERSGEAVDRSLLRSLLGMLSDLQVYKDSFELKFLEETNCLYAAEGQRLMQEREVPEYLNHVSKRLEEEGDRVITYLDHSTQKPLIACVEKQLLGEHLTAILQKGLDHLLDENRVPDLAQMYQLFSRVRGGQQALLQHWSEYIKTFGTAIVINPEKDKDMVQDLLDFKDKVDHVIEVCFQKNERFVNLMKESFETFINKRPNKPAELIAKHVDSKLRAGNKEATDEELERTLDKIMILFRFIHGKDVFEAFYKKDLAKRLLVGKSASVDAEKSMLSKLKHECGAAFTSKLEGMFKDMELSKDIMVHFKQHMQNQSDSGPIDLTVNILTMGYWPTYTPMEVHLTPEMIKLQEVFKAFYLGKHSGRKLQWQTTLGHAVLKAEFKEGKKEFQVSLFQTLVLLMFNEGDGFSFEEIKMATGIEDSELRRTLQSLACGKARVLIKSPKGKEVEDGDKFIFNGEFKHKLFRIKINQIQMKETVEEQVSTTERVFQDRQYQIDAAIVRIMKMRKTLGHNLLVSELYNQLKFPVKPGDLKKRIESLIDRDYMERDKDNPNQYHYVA
T1 sequence (Q15059 whole entry, looked up): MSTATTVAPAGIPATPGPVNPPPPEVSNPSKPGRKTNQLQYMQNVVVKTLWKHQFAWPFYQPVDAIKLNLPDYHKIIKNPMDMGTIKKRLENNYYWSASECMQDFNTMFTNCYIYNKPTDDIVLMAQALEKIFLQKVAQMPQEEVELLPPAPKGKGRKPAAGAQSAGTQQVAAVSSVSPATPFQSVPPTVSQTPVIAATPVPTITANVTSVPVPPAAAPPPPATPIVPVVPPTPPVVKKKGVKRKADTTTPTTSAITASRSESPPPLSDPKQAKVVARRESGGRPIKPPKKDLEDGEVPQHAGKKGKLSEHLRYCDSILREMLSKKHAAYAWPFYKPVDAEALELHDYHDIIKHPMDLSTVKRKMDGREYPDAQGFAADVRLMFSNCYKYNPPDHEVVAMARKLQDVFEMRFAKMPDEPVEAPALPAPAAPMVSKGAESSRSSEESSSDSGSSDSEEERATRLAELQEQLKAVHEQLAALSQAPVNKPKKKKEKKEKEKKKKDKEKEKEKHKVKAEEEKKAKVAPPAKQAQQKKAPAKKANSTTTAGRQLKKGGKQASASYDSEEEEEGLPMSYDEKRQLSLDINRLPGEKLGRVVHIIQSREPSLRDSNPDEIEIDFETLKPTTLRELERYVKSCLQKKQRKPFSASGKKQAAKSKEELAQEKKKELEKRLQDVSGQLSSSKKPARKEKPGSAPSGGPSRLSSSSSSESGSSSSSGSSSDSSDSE
T1 sequence (Q96SW2 whole entry, looked up): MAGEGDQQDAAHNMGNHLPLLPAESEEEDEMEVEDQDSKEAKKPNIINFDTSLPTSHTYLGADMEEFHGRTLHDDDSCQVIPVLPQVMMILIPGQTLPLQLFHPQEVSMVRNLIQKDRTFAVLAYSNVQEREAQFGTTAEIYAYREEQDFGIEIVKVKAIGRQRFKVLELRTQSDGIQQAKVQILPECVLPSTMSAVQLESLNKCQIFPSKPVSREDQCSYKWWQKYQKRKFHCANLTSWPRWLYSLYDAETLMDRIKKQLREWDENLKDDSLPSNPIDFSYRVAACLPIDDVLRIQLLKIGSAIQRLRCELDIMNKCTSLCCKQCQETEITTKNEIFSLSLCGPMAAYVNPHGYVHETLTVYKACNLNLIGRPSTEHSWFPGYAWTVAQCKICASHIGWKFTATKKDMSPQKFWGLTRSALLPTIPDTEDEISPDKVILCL
Outline: (§1)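 RS4;11 cells (2 × 10⁶/well) treated for 3 h at the indicated concentrations. Lysed in RIPA with protease inhibitors and immunoblotted for BRD2, BRD3 and BRD4 with specific antibodies.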

[2] = test system: MOLM-13; assay: Cytotoxicity against human MOLM13 cells assessed as cell growth inhibition after 4 days by WST-8 assay; format: functional, cell-based; conditions: MOLM-13, 96 h
[3] = molecular target: T2, Protein cereblon/Bromodomain-containing protein 4/Cullin-4A (Homo sapiens) (UniProt O60885+Q96SW2+Q13619); assay: Induction of cereblon/cullin 4A-mediated BRD4 degradation in human RS4:11 cells after 3 hrs by Western blot method; format: cell-based
Outline: (§2)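 Western blot of RS4;11 cells (2 × 10⁶ cells/well) in RPMI 1640 with 10% FBS, 37 °C, 5% CO₂, used within three months of thawing. Compound exposure was 3 h or 24 h at the indicated concentrations. Cells were lysed in RIPA with protease inhibitors, and BRD2, BRD3 and BRD4 were detected with specific antibodies, with GAPDH as loading control.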

[4] = molecular target: T3, Protein cereblon/Bromodomain-containing protein 2/Cullin-4A (Homo sapiens) (UniProt P25440+Q96SW2+Q13619); assay: Induction of cereblon/cullin 4A-mediated BRD2 degradation in human RS4:11 cells after 3 hrs by Western blot method; format: cell-based; outline: as §1
T3 sequence (P25440 whole entry, looked up): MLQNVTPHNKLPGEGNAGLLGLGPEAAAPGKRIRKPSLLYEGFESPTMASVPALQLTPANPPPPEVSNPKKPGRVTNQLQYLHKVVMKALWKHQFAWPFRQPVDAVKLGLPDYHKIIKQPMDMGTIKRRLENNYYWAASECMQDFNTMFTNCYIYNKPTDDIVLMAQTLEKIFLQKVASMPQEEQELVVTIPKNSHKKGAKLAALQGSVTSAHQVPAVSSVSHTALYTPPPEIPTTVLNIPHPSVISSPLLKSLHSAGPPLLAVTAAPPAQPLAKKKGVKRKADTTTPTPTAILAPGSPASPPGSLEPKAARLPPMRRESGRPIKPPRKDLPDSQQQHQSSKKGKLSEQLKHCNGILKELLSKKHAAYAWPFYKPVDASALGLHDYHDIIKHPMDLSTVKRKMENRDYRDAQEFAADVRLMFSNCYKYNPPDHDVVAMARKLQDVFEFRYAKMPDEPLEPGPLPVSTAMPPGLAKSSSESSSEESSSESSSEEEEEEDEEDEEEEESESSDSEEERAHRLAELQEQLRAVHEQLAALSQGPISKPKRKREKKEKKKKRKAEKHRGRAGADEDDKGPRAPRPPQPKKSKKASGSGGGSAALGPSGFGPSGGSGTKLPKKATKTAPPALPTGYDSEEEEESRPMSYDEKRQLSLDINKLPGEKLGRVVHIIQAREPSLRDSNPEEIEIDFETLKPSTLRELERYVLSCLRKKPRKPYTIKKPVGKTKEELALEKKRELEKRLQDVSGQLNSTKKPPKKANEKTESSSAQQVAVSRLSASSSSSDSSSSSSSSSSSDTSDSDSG
T3 sequence (Q13619 whole entry, looked up): as the sequence (Q13619 whole entry, looked up) above
T3 sequence (Q96SW2 whole entry, looked up): as the sequence (Q96SW2 whole entry, looked up) above

[5] = test system: RS4-11; assay: Cytotoxicity against human RS4:11 cells assessed as cell growth inhibition after 4 days by WST-8 assay; format: functional, cell-based; conditions: RS4-11, 96 h
[6] = molecular target: T1, Protein cereblon/Bromodomain-containing protein 3/Cullin-4A (Homo sapiens); assay: Induction of cereblon/cullin 4A-mediated BRD3 degradation in human RS4:11 cells at 30 to 1000 nM after 3 hrs by Western blot method; format: cell-based; outline: as §2
[7] = molecular target: T3, Protein cereblon/Bromodomain-containing protein 2/Cullin-4A (Homo sapiens); assay: Induction of cereblon/cullin 4A-mediated BRD2 degradation in human RS4:11 cells at 30 to 1000 nM after 3 hrs by Western blot method; format: cell-based; outline: as §1
[8] = molecular target: T2, Protein cereblon/Bromodomain-containing protein 4/Cullin-4A (Homo sapiens); assay: Induction of cereblon/cullin 4A-mediated BRD4 degradation in human RS4:11 cells at 30 to 1000 nM after 3 hrs by Western blot method; format: cell-based; outline: as §2
[9] = molecular target: T3, Protein cereblon/Bromodomain-containing protein 2/Cullin-4A (Homo sapiens); assay: Induction of cereblon/cullin 4A-mediated BRD2 degradation in human RS4:11 cells at 3 to 30 nM after 3 hrs by Western blot method; format: cell-based; outline: as §1
[10] = molecular target: T1, Protein cereblon/Bromodomain-containing protein 3/Cullin-4A (Homo sapiens); assay: Induction of cereblon/cullin 4A-mediated BRD3 degradation in human RS4:11 cells at 3 to 30 nM after 3 hrs by Western blot method; format: cell-based; outline: as §2
[11] = molecular target: T1, Protein cereblon/Bromodomain-containing protein 3/Cullin-4A (Homo sapiens); assay: Induction of cereblon/cullin 4A-mediated BRD3 degradation in human RS4:11 cells at 30 to 300 nM after 3 hrs by Western blot method; format: cell-based; outline: as §2
[12] = molecular target: T3, Protein cereblon/Bromodomain-containing protein 2/Cullin-4A (Homo sapiens); assay: Induction of cereblon/cullin 4A-mediated BRD2 degradation in human RS4:11 cells at 30 to 300 nM after 3 hrs by Western blot method; format: cell-based; outline: as §1
[13] = molecular target: T2, Protein cereblon/Bromodomain-containing protein 4/Cullin-4A (Homo sapiens); assay: Induction of cereblon/cullin 4A-mediated BRD4 degradation in human RS4:11 cells at 30 to 300 nM after 3 hrs by Western blot method; format: cell-based; outline: as §2
[14] = molecular target: T2, Protein cereblon/Bromodomain-containing protein 4/Cullin-4A (Homo sapiens); assay: Induction of cereblon/cullin 4A-mediated BRD4 degradation in human MOLM13 cells after 3 hrs by Western blot method; format: cell-based
[15] = molecular target: T1, Protein cereblon/Bromodomain-containing protein 3/Cullin-4A (Homo sapiens); assay: Induction of cereblon/cullin 4A-mediated BRD3 degradation in human MOLM13 cells after 3 hrs by Western blot method; format: cell-based
[16] = molecular target: T3, Protein cereblon/Bromodomain-containing protein 2/Cullin-4A (Homo sapiens); assay: Induction of cereblon/cullin 4A-mediated BRD2 degradation in human MOLM13 cells after 3 hrs by Western blot method; format: cell-based
[17] = molecular target: T1, Protein cereblon/Bromodomain-containing protein 3/Cullin-4A (Homo sapiens); assay: Induction of cereblon/cullin 4A-mediated BRD3 degradation in human RS4:11 cells at 3 to 10 nM after 3 hrs by Western blot method; format: cell-based; outline: as §2
[18] = molecular target: T2, Protein cereblon/Bromodomain-containing protein 4/Cullin-4A (Homo sapiens); assay: Induction of cereblon/cullin 4A-mediated BRD4 degradation in human RS4:11 cells at 3 to 10 nM after 3 hrs by Western blot method; format: cell-based; outline: as §2
[19] = molecular target: T3, Protein cereblon/Bromodomain-containing protein 2/Cullin-4A (Homo sapiens); assay: Induction of cereblon/cullin 4A-mediated BRD2 degradation in human RS4:11 cells at 3 to 10 nM after 3 hrs by Western blot method; format: cell-based; outline: as §1
[20] = molecular target: T4, Bromodomain-containing protein 4 (Homo sapiens, UniProt O60885); assay: Inhibition of FAM-labeled ZBA248 binding to recombinant N-terminal His6-tagged BRD4 bromodomain 1 (44 to 168 residues) (unknown origin) expressed in Escherichia coli Rosetta2 DE3 after 30 mins by fluorescence polarization assay
[21] = molecular target: T5, Bromodomain-containing protein 3 (Homo sapiens, UniProt Q15059); assay: Inhibition of FAM-labeled ZBA248 binding to recombinant N-terminal His6-tagged BRD3 bromodomain 2 (306 to 417residues) (unknown origin) expressed in Escherichia coli Rosetta2 DE3 after 30 mins by fluorescence polarization assay
T5 sequence (Q15059 whole entry, the tested form may be a part): as the sequence (Q15059 whole entry, looked up) above

[22] = molecular target: T6, Bromodomain-containing protein 2 (Homo sapiens, UniProt P25440); assay: Inhibition of FAM-labeled ZBA248 binding to recombinant N-terminal His6-tagged BRD2 bromodomain 2 (349 to 460 residues) (unknown origin) expressed in Escherichia coli Rosetta2 DE3 after 30 mins by fluorescence polarization assay
T6 sequence (P25440 whole entry, the tested form may be a part): as the sequence (P25440 whole entry, looked up) above

[23] = molecular target: T4, Bromodomain-containing protein 4; assay: Inhibition of FAM-labeled ZBA248 binding to recombinant N-terminal His6-tagged BRD4 bromodomain 2 (333 to 460 residues) (unknown origin) expressed in Escherichia coli Rosetta2 DE3 after 30 mins by fluorescence polarization assay
[24] = molecular target: T5, Bromodomain-containing protein 3; assay: Inhibition of FAM-labeled ZBA248 binding to recombinant N-terminal His6-tagged BRD3 bromodomain 1 (24 to 144 residues) (unknown origin) expressed in Escherichia coli Rosetta2 DE3 after 30 mins by fluorescence polarization assay
[25] = molecular target: T6, Bromodomain-containing protein 2; assay: Inhibition of FAM-labeled ZBA248 binding to recombinant N-terminal His6-tagged BRD2 bromodomain 1 (72 to 205 residues) (unknown origin) expressed in Escherichia coli Rosetta2 DE3 after 30 mins by fluorescence polarization assay

## CCn1nc(C2CC2)cc1Nc1nc(C(=O)NCCCCc2cccc3c2CN(C2CCC(=O)NC2=O)C3=O)nc2[nH]c3cc(-c4c(C)noc4C)c(OC)cc3c12 (stereo not given)
[1]
  Activity: Dose-dependent effect
[2]
  pIC50: 7.86
[3]
  Activity: Dose-dependent effect
[4]
  Activity: Dose-dependent effect
[5]
  pIC50: 9.01

## CCn1nc(C2CC2)cc1Nc1nc(C(=O)NCCCCCc2cccc3c2CN(C2CCC(=O)N(C)C2=O)C3=O)nc2[nH]c3cc(-c4c(C)noc4C)c(OC)cc3c12 (stereo not given)
[6]
  Activity: inactive
[2]
  pIC50: 7.08
[7]
  Activity: inactive
[8]
  Activity: inactive
[5]
  pIC50: 7.45

## CCn1nc(C2CC2)cc1Nc1nc(C(=O)NCCNc2cccc3c2C(=O)N(C2CCC(=O)NC2=O)C3=O)nc2[nH]c3cc(-c4c(C)noc4C)c(OC)cc3c12 (stereo not given)
[2]
  pIC50: 7.16
[5]
  pIC50: 8.32

## CCn1nc(C2CC2)cc1Nc1nc(C(=O)NCCCCNC(=O)CNc2cccc3c2C(=O)N(C2CCC(=O)NC2=O)C3=O)nc2[nH]c3cc(-c4c(C)noc4C)c(OC)cc3c12 (stereo not given)
[2]
  pIC50: 7.70
[5]
  pIC50: 8.60

## CCn1nc(C2CC2)cc1Nc1nc(C(=O)NCCCCNc2cccc3c2C(=O)N(C2CCC(=O)NC2=O)C3=O)nc2[nH]c3cc(-c4c(C)noc4C)c(OC)cc3c12 (stereo not given)
[2]
  pIC50: 8.30
[5]
  pIC50: 9.35

## CCn1nc(C2CC2)cc1Nc1nc(C(=O)NCCCCCCNc2cccc3c2C(=O)N(C2CCC(=O)NC2=O)C3=O)nc2[nH]c3cc(-c4c(C)noc4C)c(OC)cc3c12 (stereo not given)
[2]
  pIC50: 8.43
[5]
  pIC50: 9.20

## Cc1sc2c(c1C)C(c1ccc(Cl)cc1)=N[C@@H](CC(=O)Nc1ccc(OCCOCCOCCOCCNc3cccc4c3C(=O)N(C3CCC(=O)NC3=O)C4=O)cc1)c1nnc(C)n1-2 (stereo not given in full)
[9]
  Activity: Active
[10]
  Activity: Active

## CCn1nc(C2CC2)cc1Nc1nc(C(=O)NCCCc2cccc3c2CN(C2CCC(=O)NC2=O)C3=O)nc2[nH]c3cc(-c4c(C)noc4C)c(OC)cc3c12 (stereo not given)
[1]
  Activity: Dose-dependent effect
[2]
  pIC50: 7.14
[3]
  Activity: Dose-dependent effect
[4]
  Activity: Dose-dependent effect
[5]
  pIC50: 8.02

## CCn1nc(C2CC2)cc1Nc1nc(C(=O)NCCCCCCc2cccc3c2CN(C2CCC(=O)NC2=O)C3=O)nc2[nH]c3cc(-c4c(C)noc4C)c(OC)cc3c12 (stereo not given)
[1]
  Activity: Dose-dependent effect
[2]
  pIC50: 9.00
[3]
  Activity: Dose-dependent effect
[4]
  Activity: Dose-dependent effect
[5]
  pIC50: 10.43

## CCn1nc(C2CC2)cc1Nc1nc(C(=O)NCCCCCCCOc2cccc3c2C(=O)N(C2CCC(=O)NC2=O)C3=O)nc2[nH]c3cc(-c4c(C)noc4C)c(OC)cc3c12 (stereo not given)
[2]
  pIC50: 8.41
[5]
  pIC50: 9.32

## Cc1sc2c(c1C)C(c1ccc(Cl)cc1)=N[C@@H](CC(=O)NCCCCNC(=O)COc1cccc3c1C(=O)N(C1CCC(=O)NC1=O)C3=O)c1nnc(C)n1-2 (stereo not given in full)
[11]
  Activity: Active
[2]
  pIC50: 6.18
[12]
  Activity: Active
[13]
  Activity: Active

## CCn1nc(C2CC2)cc1Nc1nc(C(=O)NCCCCCNc2cccc3c2C(=O)N(C2CCC(=O)NC2=O)C3=O)nc2[nH]c3cc(-c4c(C)noc4C)c(OC)cc3c12 (stereo not given)
[14]
  Activity: Active
[2]
  pIC50: 8.68
[5]
  pIC50: 9.85
[15]
  Activity: Active
[16]
  Activity: Active

## CCn1nc(C2CC2)cc1Nc1nc(C(=O)NCCOCCCc2cccc3c2CN(C2CCC(=O)NC2=O)C3=O)nc2[nH]c3cc(-c4c(C)noc4C)c(OC)cc3c12 (stereo not given)
[2]
  pIC50: 8.27
[5]
  pIC50: 9.05

## CCn1nc(C2CC2)cc1Nc1nc(C(=O)NCCOCCCc2cccc3c2C(=O)N(C2CCC(=O)NC2=O)C3=O)nc2[nH]c3cc(-c4c(C)noc4C)c(OC)cc3c12 (stereo not given)
[2]
  pIC50: 8.23
[5]
  pIC50: 9.38

## CCn1nc(C2CC2)cc1Nc1nc(C(=O)NCCCCNC(=O)COc2cccc3c2C(=O)N(C2CCC(=O)NC2=O)C3=O)nc2[nH]c3cc(-c4c(C)noc4C)c(OC)cc3c12 (stereo not given)
[17]
  Activity: Active
[18]
  Activity: Active
[19]
  Activity: Active
[2]
  pIC50: 7.34
[5]
  pIC50: 8.37

## CCn1nc(C2CC2)cc1Nc1nc(C(=O)NCCCNc2cccc3c2C(=O)N(C2CCC(=O)NC2=O)C3=O)nc2[nH]c3cc(-c4c(C)noc4C)c(OC)cc3c12 (stereo not given)
[2]
  pIC50: 8.02
[5]
  pIC50: 8.62

## CCn1nc(C2CC2)cc1Nc1nc(C(=O)NCCCCCCc2cccc3c2C(=O)N(C2CCC(=O)NC2=O)C3=O)nc2[nH]c3cc(-c4c(C)noc4C)c(OC)cc3c12 (stereo not given)
[2]
  pIC50: 8.60
[5]
  pIC50: 9.77

## COc1cc2c(cc1-c1c(C)noc1C)[nH]c1nc(C(=O)NCCCCCc3cccc4c3CN(C3CCC(=O)NC3=O)C4=O)ncc12 (stereo not given)
[2]
  pIC50: < 6.00
[5]
  pIC50: < 6.00

## CCn1nc(C2CC2)cc1Nc1nc(C(=O)NCCCCCCCNc2cccc3c2C(=O)N(C2CCC(=O)NC2=O)C3=O)nc2[nH]c3cc(-c4c(C)noc4C)c(OC)cc3c12 (stereo not given)
[14]
  Activity: Active
[2]
  pIC50: 8.92
[5]
  pIC50: 9.70
[15]
  Activity: Active
[16]
  Activity: Active

## CCn1nc(C2CC2)cc1Nc1nc(C(=O)NCCCCCc2cccc3c2C(=O)N(C2CCC(=O)NC2=O)C3=O)nc2[nH]c3cc(-c4c(C)noc4C)c(OC)cc3c12 (stereo not given)
[2]
  pIC50: 8.68
[5]
  pIC50: 9.85

## CNC(=O)c1ncc2c(n1)[nH]c1cc(-c3c(C)noc3C)c(OC)cc12
[20]
  pIC50: 6.32
  pKi: 6.82
[21]
  pIC50: 6.72
  pKi: 7.37
[22]
  pIC50: 6.65
  pKi: 7.24
[23]
  pIC50: 6.20
  pKi: 6.69
[24]
  pIC50: 6.53
  pKi: 7.09
[25]
  pIC50: 6.66
  pKi: 7.00
